Measured values reported in article PMC4610013 (Science Advances, 2015).

Key:
blood-brain barrier = assay: Contrast-enhanced MRI of BBB integrity; assay type: in vivo, mouse; conditions: wild-type mice, tail-vein injection, 7-T T1-weighted MRI over 20 min, n = 4
Procedure, shortened: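 Mice received targeting or nontargeting siRNA (20 μg complexed with in vivo-jetPEI in 10% glucose, 15 min at room temperature). On a 7-T small-animal MRI, scans ran before and after tail-vein 100 μl of 1:3-diluted Gd-DTPA (0.5 M stock), monitored 20 min. Settings: TR/TE 500/2.7 ms, 30° flip angle, 8 repetitions. Hippocampal bolus-chase clearance was analysed blind to treatment.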

claudin-5 and occludin = assay: Tight junction protein levels after Aβ treatment; assay type: cell-based, mouse; conditions: brain endothelial cells, increasing doses, 12 hours after treatment, Western blot
Procedure, shortened: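 Bend.3 mouse brain endothelial cells were grown in DMEM with 20% FCS and 2 mM sodium pyruvate at 37°C, 5% CO2. They were exposed 12 h to increasing concentrations of Aβ(1–40) peptide forms, with unmodified monomer at 0.1 to 1 μM. Cells were lysed in tris/2% SDS/10 mM DTT buffer and spun 12,000 rpm for 20 min at 4°C. Tight junction proteins were measured by Western blot densitometry, n = 3 […] per concentration.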

[1] = cited from earlier work

Compound | extravasation of MRI contrast agent after claudin-5 and occludin cosuppression (blood-brain barrier) | levels of claudin-5 and occludin protein (claudin-5 and occludin) | propensity for aggregation [1]
O=C([O-])CN(CCN(CC(=O)[O-])CC(=O)O)CCN(CC(=O)[O-])CC(=O)O.[Gd+3] [Gd-DTPA, gadolinium–diethylenetriamine pentaacetic acid] | increased extravasation |  | 
Aβ(1–40): unmodified Aβ(1–40) monomer isolated by size exclusion chromatography |  | dose-dependent decrease | 
Aβ(1–40)DiY: dityrosine cross-linked dimer prepared by oxidative cross-linking of Aβ(1–40) |  | down-regulated | 
Aβ(1–40)F19P |  | down-regulated | little or no propensity for aggregation
